In ChEMBL document CHEMBL1130397, “Structure-activity relationships of (4-acylpyrrol-2-yl)alkanoic acids as inhibitors of the cytosolic phospholipase A2: variation of the substituents in positions 1, 3, and 5” (J Med Chem, 1997):
pIC50: −log10 of the molar value. Activity calls are given as the source filed them. The calls are words filed in the database; no cut-off is given here.

Legend:
[1] = tested on: Cytosolic phospholipase A2 (Bos taurus); experiment: Inhibition of cPLA2 measuring Calcium ionophore A-23,187-induced arachidonic acid release from bovine platelets with HPLC/UV detection; 0% inhibition at 3.3 uM concentration.
[2] = Percentage platelet cell lysis at 33 uM measured by turbidimetry.; assay type: functional, Bos taurus
Outline: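 Turbidimetric lysis: ETYA solution, then test compound or solvent control, then bovine platelet suspension and calcium chloride at 37 °C. After dilution with phosphate-buffered saline, absorbance read at 800 nm; lysis lowers absorbance. Compounds dissolved in DMSO or DMSO–0.05 M ethanolic NaOH (1+1). Performed within 36 h of platelet isolation; platelets kept at 4 °C.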

[3] = tested on: Cytosolic phospholipase A2 (Bos taurus); experiment: Inhibition of cPLA2 measuring Calcium ionophore A-23,187-induced arachidonic acid release from bovine platelets with HPLC/UV detection.; NA = 0% inhibition at 3.3 uM
[4] = tested on: Cytosolic phospholipase A2 (Bos taurus); experiment: Inhibition of cPLA2 measuring Calcium ionophore A-23,187-induced arachidonic acid release from bovine platelets with HPLC/UV detection; Not active at 20 uM
[5] = tested on: Cytosolic phospholipase A2 (Bos taurus); experiment: Inhibition of cPLA2 measuring Calcium ionophore A-23,187-induced arachidonic acid release from bovine platelets with HPLC/UV detection. at 3.3 uM concentration.
[6] = target: T1, Cytosolic phospholipase A2 (Bos taurus, UniProt A4IFJ5); experiment: Inhibition of cPLA2 measuring Calcium ionophore A-23,187-induced arachidonic acid release from bovine platelets with HPLC/UV detection; assay type: functional
T1 sequence (A4IFJ5 whole entry): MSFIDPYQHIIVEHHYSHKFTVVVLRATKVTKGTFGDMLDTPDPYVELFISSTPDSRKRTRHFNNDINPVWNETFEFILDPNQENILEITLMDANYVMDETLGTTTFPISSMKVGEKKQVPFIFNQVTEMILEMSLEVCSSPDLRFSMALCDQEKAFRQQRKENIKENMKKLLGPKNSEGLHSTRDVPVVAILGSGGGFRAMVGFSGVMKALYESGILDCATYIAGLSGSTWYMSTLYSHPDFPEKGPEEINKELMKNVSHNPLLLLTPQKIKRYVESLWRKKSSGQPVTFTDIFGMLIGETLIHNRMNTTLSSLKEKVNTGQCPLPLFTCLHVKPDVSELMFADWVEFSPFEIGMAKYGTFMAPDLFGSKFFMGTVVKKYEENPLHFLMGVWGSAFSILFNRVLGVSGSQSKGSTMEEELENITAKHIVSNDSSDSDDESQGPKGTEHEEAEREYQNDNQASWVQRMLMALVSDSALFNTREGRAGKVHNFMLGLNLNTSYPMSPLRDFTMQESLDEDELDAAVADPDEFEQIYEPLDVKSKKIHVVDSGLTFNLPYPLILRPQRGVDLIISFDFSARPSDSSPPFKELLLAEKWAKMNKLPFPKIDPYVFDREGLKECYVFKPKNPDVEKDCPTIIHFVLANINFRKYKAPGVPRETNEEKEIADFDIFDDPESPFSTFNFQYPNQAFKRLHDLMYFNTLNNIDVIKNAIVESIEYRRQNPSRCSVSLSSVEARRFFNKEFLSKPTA
Outline: (§1)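 Bovine platelet suspension stimulated with calcium ionophore A23187; released arachidonic acid quantified by HPLC/UV. Test compounds in DMSO, or DMSO–0.05 M ethanolic NaOH, added after platelets in the latter case to protect ETYA. Assays run within 36 h of platelet isolation; platelets stored at 4 °C. Values averaged from at least two runs, error within ±20%.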

[7] = target: T1, Cytosolic phospholipase A2; experiment: Inhibition of cPLA2 measuring Calcium ionophore A-23,187-induced arachidonic acid release from bovine platelets with HPLC/UV detection.; assay type: functional; conditions: for pIC50: read-out: IC50
Outline: as §1

[8] = Ability of arachidonic acid release at 10 uM; assay type: functional
Outline: as §1

[9] = 33 uM, in the assay text read “at 33 uM” for “at 10 uM”

Row | Structure (SMILES) | pIC50 [7] | Lysis [2] [%] | other results
1 | CCCCCCCCCCCCCCCCCC(=O)c1c(C)c(CCC(=O)O)n(Cc2ccc(Cl)cc2)c1C |  | 13 | inhibition [1]: inactive
2 | CCCCCCCCCCCCCCCCCC(=O)c1c(C)c(CCC(=O)O)n(CCCCCC)c1C |  | 10 | inhibition [3]: inactive; IC50 [4]: Not Active
3 | CCCCCCCCCCCCCCCCCC(=O)c1c(C)c(CCC(=O)O)n(Cc2ccc(C(N)=O)cc2)c1C |  | 0 | inhibition [5]: 44%
4 | CCCCCCCCCCCC(=O)c1c(C)c(CC(=O)O)n(CCCCCCCC(=O)O)c1C |  | 0 | pIC50 [6]: 5.43
5 | CCCCCCCCCCCCCCCCCC(=O)c1c(C)c(CCC(=O)O)n(Cc2ccc(OC)cc2)c1C |  | 12 | inhibition [5]: 31%
6 | CCCCCCCCCCCC(=O)c1c(C)c(CCC(=O)O)n(C)c1C |  | 0 | pIC50 [6]: 4.89
7 | CCCCCCCCCCCCCCCCCC(=O)c1c(CCCCCCCCCCCC)c(CC(=O)O)n(C)c1C |  | 0 | Activity [8, 9]: 1.5 fold
8 | CCCCCCCCCCCCCCCCCC(=O)c1c(C)c(CCC(=O)O)n(CCCCCC(=O)O)c1C |  | 54 | inhibition [5]: 52%
9 | CCCCCCCCCCCC(=O)c1c(C)c(CCC(=O)O)n(CCCCC(=O)O)c1C |  | 0 | pIC50 [6]: 5.41
10 | CCCCCCCCCCCC(=O)c1c(C)c(CC(=O)O)n(CCCCCCC(=O)O)c1C |  | 0 | pIC50 [6]: 5.25
11 | CCCCCCCCCCCCCCCCCC(=O)c1cc(CCC(=O)O)n(C)c1 | 4.85 | 0 | 
12 | CCCCCCCCCCCCCCCCCC(=O)c1c(C)c(CCC(=O)O)n(CCCCCCN(C)C)c1C |  | 0 | inhibition [5]: 33%
13 | CCCCCCCCCCCCCCCCCC(=O)c1c(C)c(CC(=O)O)n(CCCCCCC)c1C |  | 19 | IC50 [7]: Not Active
14 | CCCCC/C=C\C/C=C\C/C=C\C/C=C\CCCC(=O)C(F)(F)F [ARACHIDONYL TRIFLUOROMETHYLKETONE] |  | 31 | 
15 | CCCCCCCCCCCCCCCCNC(=O)[C@@H]1CCCN1 | 4.89 | 0 | 
16 | CCCCCCCCCCCCCCCCCC(=O)c1c(C)c(CCC(=O)O)n(Cc2ccc(C(F)(F)F)cc2)c1C |  | 13 | inhibition [1]: inactive
17 | CCCCCCCCCCCCCCCCCC(=O)c1c(C)c(CCC(=O)O)n(CCCCCCO)c1C |  | 0 | inhibition [5]: 20%

Row | Structure (SMILES) | pIC50 [7] | Lysis [2] [%] | other results
18 | CCCCCCCCCCCCCCCCCC(=O)c1c(C)c(CCC(=O)O)n(Cc2ccc(C)cc2)c1C |  | 14 | inhibition [1]: inactive; IC50 [4]: Not Active
19 | CCCCCCCCCCCC(=O)c1c(C)c(CC(=O)O)n(CCCCCCCCC(=O)O)c1C |  | 21 | pIC50 [6]: 5.48
20 | CCCCCCCCCCCCCCCCCC(=O)c1c(Cc2ccccc2)c(CC(=O)O)n(Cc2ccccc2)c1C |  | 24 | Activity ([8]; 10 uM): 1.3 fold
21 | CCCCCCCCCCCC(=O)c1c(C)c(CCC(=O)O)n(CCCCCC(=O)O)c1C |  | 0 | pIC50 [6]: 5.47
22 | CCCCCCCCCCCCCCCCCC(=O)c1c(C)c(CCC(=O)O)n(Cc2ccc(C#N)cc2)c1C |  | 26 | inhibition [5]: 15%
23 | CCCCCCCCCCCCCCCCCC(=O)c1c(C)c(CCC(=O)O)n(CCCCCC#N)c1C |  | 39 | inhibition [5]: 40%
24 | CCCCCCCCCCCC(=O)c1c(C)c(CCC(=O)O)n(CCCCCCC(=O)O)c1C |  | 0 | pIC50 [6]: 5.42
25 | CCCCCCCCCCCCCCCCCC(=O)c1c(C)c(CCC(=O)O)n(CCCCCC(=O)N(C)C)c1C |  | 67 | inhibition [5]: 38%
26 | CCCCCCCCCCCCCCCCCC(=O)c1c(C)c(CCC(=O)O)n(Cc2ccc(C(=O)N(C)C)cc2)c1C |  | 42 | inhibition [5]: 34%
27 | CCCCCCCCCCCCCCCCCC(=O)c1c(C)c(CCC(=O)O)n(Cc2ccc(C(=O)O)cc2)c1C |  | 57 | inhibition [5]: 47%
28 | CCCCCCCCCCCC(=O)c1c(C)c(CC(=O)O)n(CCCCCC(=O)O)c1C |  | 0 | pIC50 [6]: 4.96
29 | CCCCCCCCCCCCCCCCCC(=O)c1c(C)c(CC(=O)O)n(CCCCCCCCCCCC)c1C |  | 0 | Activity [8, 9]: 1.5 fold
30 | CCCCCCCCCCCC(=O)c1c(C)c(CCC(=O)O)n(CCC(=O)O)c1C |  | 0 | pIC50 [6]: 5.10
31 | CCCCCCCCCCCC(=O)c1c(C)c(CCC(=O)O)n(CCCCCCCC(=O)O)c1C |  | 0 | pIC50 [6]: 5.44
32 | CCCCCCCCCCCC(=O)c1c(C)c(CC(=O)O)n(C)c1C |  | 0 | pIC50 [6]: 4.96
33 | CCCCCCCCCCCCCCCCCC(=O)c1c(C)c(CC(=O)O)n(C)c1CCCCCCCCCCCC |  | 0 | Activity [8, 9]: 1.5 fold
34 | CCCCCCCCCCCCCCCCCC(=O)c1c(C)c(CCC(=O)O)n(Cc2ccc(O)cc2)c1C |  | 0 | inhibition [5]: 30%

Further lines, with some results ahead:

Row | pIC50 [7] | Structure (SMILES) | Lysis [2] [%] | other results
35 | 5.15 | CCCCCCCCCCCCCCCCCC(=O)c1c(C)c(CC(=O)O)n(Cc2ccccc2)c1C | 32 | 
36 | 5.00 | CCCCCCCCCCCCCCCCCC(=O)c1c(C)c(CCC(=O)O)n(CCCCC)c1C | 13 | inhibition [5]: 23%
37 | 4.96 | CCCCCCCCCCCCCCCCCC(=O)c1c(C)c(CCC(=O)O)n(CC)c1C | 0 | 
38 | 5.00 | CCCCCCCCCCCCCCCCCC(=O)c1c(C)c(CC(=O)O)n(C)c1C | 0 | 
39 | 4.92 | CCCCCCCCCCCCCCCCCC(=O)c1c(C)c(CC(=O)O)n(C)c1Cc1ccccc1 | 0 | 
40 | 5.00 | CCCCCCCCCCCCCCCCCC(=O)c1c(Cc2ccccc2)c(CC(=O)O)n(C)c1C | 22 | 
41 | 5.05 | CCCCCCCCCCCCCCCCCC(=O)c1c(C)c(CC(=O)O)n(Cc2ccc(C)cc2)c1C | 29 | 
42 | 4.92 | CCCCCCCCCCCCCCCCCC(=O)c1c(C)c(CCC(=O)O)n(Cc2ccccc2)c1C | 19 | inhibition [5]: 20%
43 | 5.05 | CCCCCCCCCCCCCCCCCC(=O)c1c(C)c(CC(=O)O)n(CC)c1C | 10 | 
44 | 4.82 | CCCCCCCCCCCCCCCCCC(=O)c1cc(CC(=O)O)n(C)c1 | 0 | 
45 | 4.89 | CCCCCCCCCCCCCCCCCC(=O)c1c(C)c(CCC(=O)O)n(C)c1C | 0 | 
46 | < 5.00 | CCCCCCCCCCCCCCCCCC(=O)c1c(C)c(CC(=O)O)n(CCCCCC)c1C | 37 | 
47 | 4.96 | CCCCCCCCCCCCCCCCCC(=O)c1c(C)c(CCC(=O)O)n(CCC)c1C | 0 | 
48 | 5.10 | CCCCCCCCCCCCCCCCCC(=O)c1c(C)c(CC(=O)O)n(CCC)c1C | 34 | 
